Reference: ChEMBL document CHEMBL1129413, “Synthesis and selective monoamine oxidase B-inhibiting properties of 1-methyl-1,2,3,6-tetrahydropyrid-4-yl carbamate derivatives: potential prodrugs of (R)- and (S)-nordeprenyl” (J Med Chem, 1996)
Where “and” joins values, the source holds several entries; their conditions need not be identical. Equal values may be shown once.

Tests used:
[1] = biological target: T1, Amine oxidase [flavin-containing] B (Mus musculus, UniProt Q8BW75); assay: The ability (124 umol/kg/day) to inactivate monoamine oxidaseB (MAO-B) was tested on brain mitochondrial membranes of mice for 3 day; settings: 72 h
T1 sequence (Q8BW75 whole entry): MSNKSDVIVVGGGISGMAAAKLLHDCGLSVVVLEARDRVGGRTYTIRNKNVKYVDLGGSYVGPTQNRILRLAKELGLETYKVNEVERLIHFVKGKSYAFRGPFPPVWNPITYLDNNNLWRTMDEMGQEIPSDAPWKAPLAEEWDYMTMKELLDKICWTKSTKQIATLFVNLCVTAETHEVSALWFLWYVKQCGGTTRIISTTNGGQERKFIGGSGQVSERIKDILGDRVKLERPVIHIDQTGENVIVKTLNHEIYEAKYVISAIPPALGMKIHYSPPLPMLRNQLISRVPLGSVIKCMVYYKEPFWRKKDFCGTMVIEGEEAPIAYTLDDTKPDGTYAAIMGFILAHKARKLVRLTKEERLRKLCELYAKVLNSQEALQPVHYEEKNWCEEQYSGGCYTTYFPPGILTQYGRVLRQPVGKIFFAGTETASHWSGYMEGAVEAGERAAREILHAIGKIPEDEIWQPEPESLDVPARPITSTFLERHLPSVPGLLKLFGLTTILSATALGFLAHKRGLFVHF

Monoamine oxidase [2] = biological target: T2, Monoamine oxidase (Mus musculus, UniProt Q8BW75+Q64133); assay: The ability (25 umol/kg/day) to inactivate monoamine oxidase (MAO) was tested on brain mitochondrial membranes of mice, for 3 days; format: functional; settings: 72 h
T2 sequence (Q8BW75 whole entry): T1 sequence (Q8BW75 whole entry)
T2 sequence (Q64133 whole entry): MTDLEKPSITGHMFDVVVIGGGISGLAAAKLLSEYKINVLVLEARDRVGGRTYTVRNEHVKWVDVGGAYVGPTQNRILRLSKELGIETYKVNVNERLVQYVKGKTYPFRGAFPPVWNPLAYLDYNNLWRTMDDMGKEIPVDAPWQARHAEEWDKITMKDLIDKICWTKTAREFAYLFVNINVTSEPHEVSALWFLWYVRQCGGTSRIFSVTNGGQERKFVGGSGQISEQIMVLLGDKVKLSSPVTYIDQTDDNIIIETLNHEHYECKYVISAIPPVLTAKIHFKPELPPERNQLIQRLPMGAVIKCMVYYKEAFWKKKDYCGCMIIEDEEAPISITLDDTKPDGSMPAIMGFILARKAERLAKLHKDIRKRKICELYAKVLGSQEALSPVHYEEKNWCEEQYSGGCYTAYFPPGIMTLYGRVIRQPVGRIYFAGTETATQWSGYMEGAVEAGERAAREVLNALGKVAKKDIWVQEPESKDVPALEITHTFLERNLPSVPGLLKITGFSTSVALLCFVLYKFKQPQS

[3] = Ratio of activities of MAO-B / MAO-A; format: functional
[4] = biological target: T3, Amine oxidase [flavin-containing] A (Mus musculus, UniProt Q64133); assay: The ability (124 umol/kg/day) to inactivate monoamine oxidase A(MAO-A) was tested on brain mitochondrial membranes of mice, for 3 day; settings: 72 h
T3 sequence (Q64133 whole entry): T2 sequence (Q64133 whole entry)

[5] = Residual activity was obtained; format: functional
[6] = biological target: T1, Amine oxidase [flavin-containing] B; assay: The ability (25 umol/kg/day) to inactivate monoamine oxidase B (MAO-B) was tested on brain mitochondrial membranes of mice, for 3 day; format: functional; settings: 72 h
[7] = biological target: T3, Amine oxidase [flavin-containing] A; assay: The ability (25 umol/kg/day) to inactivate monoamine oxidase A(MAO-A) was tested on brain mitochondrial membranes of mice, for 3 day; format: functional; settings: 72 h
[8] = biological target: T3, Amine oxidase [flavin-containing] A; assay: The ability of the compound(25 umol/kg/day) to inactivate monoamine oxidase A(MAO-A) was tested on brain mitochondrial membranes of mice, for 3 day.; format: functional; settings: 72 h
In short: (§1)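 Male ICR mice (25-35 g), 25 µmol/kg/day ip in sterile saline for 3 days, n = 3; killed day 4, 24 h after last dose. Whole-brain mitochondria isolated by differential centrifugation, lysed in ice-cold water, membranes in 10 mM phosphate pH 7.4. Membranes preincubated 30 min at 37 °C with buffer (total), 3 × 10^-8 M clorgyline (MAO-B), 3 × 10^-7 M deprenyl (MAO-A), or both (residual).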

[9] = biological target: T1, Amine oxidase [flavin-containing] B; assay: The ability of the compound(25 umol/kg/day) to inactivate monoamine oxidase B (MAO-B) was tested on brain mitochondrial membranes of mice, for 3 day.; format: functional; settings: 72 h
In short: as §1

Monoamine oxidase [10] = biological target: T2, Monoamine oxidase; assay: The ability of the compound(25 umol/kg/day) to inactivate monoamine oxidase (MAO) was tested on brain mitochondrial membranes of mice, for 3 days.; format: functional; settings: 72 h
In short: as §1

[11] = Residual activity was obtained.; format: functional
In short: as §1

| Structure (SMILES) | Activity [1] [nmol/min/mg] | Activity (Monoamine oxidase [2]) [nmol/min/mg] | Ratio [3] | Activity [4] [nmol/min/mg] | Activity [5] [nmol/min/mg] | Activity [6] [nmol/min/mg] | Activity [7] [nmol/min/mg] | Activity [8] | Activity [9] | Activity (Monoamine oxidase [10]) | Residual activity [11] |
| --- | --- | --- | --- | --- | --- | --- | --- | --- | --- | --- | --- |
| C#CCN(C(=O)OC1=CCN(C)CC1)[C@H](C)Cc1ccccc1 | 0.78 | 1.36 | 0.63 | 1.1 | 0.45 |  |  |  |  |  |  |
| C#CCN(C(=O)OC1=CCN(C)CC1)[C@@H](C)Cc1ccccc1 |  | 3.75 | 4.4 |  | 0.2 | 3.35 | 0.76 |  |  |  |  |
| C#CCN[C@H](C)Cc1ccccc1 [RNORDEPRENYL] |  |  | 0.71 |  |  |  |  | 1.07 nM | 0.68 nM | 1.31 nM | 0.46 nM |
| C#CCN(C)[C@H](C)Cc1ccccc1 [SELEGILINE] |  |  | 0.72 and 0.66 |  |  |  |  | 0.64 nM and 1.06 nM | 0.46 nM and 0.7 nM | 0.84 nM and 1.36 nM | 0.24 nM and 0.44 nM |
